In paper PMC2865185 (The FEBS journal, 2009):
Numbering of substitutions follows the chain as printed. Read-outs that look alike come from different tables or passages of the source.

What was measured:
EphA3 kinase domain = details: juxtamembrane peptide, ref [20], cited from earlier work
EphA3(K785E) = biological target: T1, EphA3(K785E) (Homo sapiens, UniProt P29320, K785E); assay: ADP-Quest kinase assay, EphA3 K785E mutant; format: biochemical
T1 sequence (P29320 577-947 K785E limits assumed): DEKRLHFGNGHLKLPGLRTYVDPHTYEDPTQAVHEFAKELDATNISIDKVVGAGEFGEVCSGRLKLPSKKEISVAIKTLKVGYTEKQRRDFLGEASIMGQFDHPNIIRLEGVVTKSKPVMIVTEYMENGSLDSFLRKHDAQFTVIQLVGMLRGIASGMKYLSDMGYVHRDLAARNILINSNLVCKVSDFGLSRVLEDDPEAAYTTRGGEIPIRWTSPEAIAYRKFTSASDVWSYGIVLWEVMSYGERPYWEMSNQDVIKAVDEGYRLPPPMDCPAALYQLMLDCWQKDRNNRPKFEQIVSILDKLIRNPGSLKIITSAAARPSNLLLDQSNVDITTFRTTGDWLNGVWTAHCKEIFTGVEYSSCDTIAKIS
Summary of the method: (§1)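 EphA3 kinase domain, wild-type or point mutant made by site-directed mutagenesis, expressed in E. coli BL21 Gold (DE3). His-tag purified, thrombin-cleaved, gel-filtered, then autophosphorylated with 10 mM each ATP and MgCl2; free nucleotide removed by anion exchange. ADP-Quest fluorescence (ex 530/em 590 nm) at room temperature. Peptide 1–4000 µM, ATP 200 µM, enzyme 10 nM–5 µM. Duplicates, background-ADP corrected. Km/Vmax from Michaelis–Menten fit; SD from two independent experiments.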

[1] = biological target: T2, EphA3 kinase domain (wild-type) (Homo sapiens, UniProt P29320); assay: ADP-Quest kinase assay, wild-type EphA3 kinase domain; format: biochemical; details: for kcat/Km / kcat: 200 µM ATP, room temperature, ADP-Quest; for kcat: ± SD from two independent experiments, in duplicate
T2 sequence (P29320 621-882 limits assumed): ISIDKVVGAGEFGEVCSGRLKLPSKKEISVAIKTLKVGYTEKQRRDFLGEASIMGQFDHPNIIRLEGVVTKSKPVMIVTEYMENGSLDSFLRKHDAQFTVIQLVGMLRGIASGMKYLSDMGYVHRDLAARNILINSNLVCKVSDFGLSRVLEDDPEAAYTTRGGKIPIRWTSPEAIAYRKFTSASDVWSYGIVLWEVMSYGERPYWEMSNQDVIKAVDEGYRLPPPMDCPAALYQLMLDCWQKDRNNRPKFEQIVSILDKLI
Summary of the method: as §1

EphA3(N830A) = biological target: T3, EphA3(N830A) (Homo sapiens, UniProt P29320, N830A); assay: ADP-Quest kinase assay, EphA3 N830A mutant; format: biochemical; details: for kcat/Km / Km / kcat: 200 µM ATP, room temperature, ADP-Quest; for Km / kcat: peptide 1 to 4000 µM, ± SD from two independent experiments, in duplicate
T3 sequence (P29320 621-882 N830A limits assumed): T2 sequence (P29320 621-882 limits assumed) with N210A
Summary of the method: as §1

EphA7 = biological target: T4, EphA7 (Homo sapiens, UniProt Q15375); assay: Isoform specificity of EPHOPT, EphA7; format: biochemical; details: in words; EphA7, non-arginine at position 782
T4 sequence (Q15375 633-894 limits assumed): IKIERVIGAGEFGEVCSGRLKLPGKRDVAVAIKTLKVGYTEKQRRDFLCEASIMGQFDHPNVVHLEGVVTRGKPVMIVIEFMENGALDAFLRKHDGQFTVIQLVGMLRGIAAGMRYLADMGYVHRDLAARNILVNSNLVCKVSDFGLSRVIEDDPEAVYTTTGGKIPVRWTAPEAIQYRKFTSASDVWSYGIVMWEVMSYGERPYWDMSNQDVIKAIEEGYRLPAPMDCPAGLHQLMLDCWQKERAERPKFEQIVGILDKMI
Summary of the method: (§2)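 Each kinase prepared by target. EphA5, EphA7 and EphB3 were autophosphorylated with 10 mM each ATP and MgCl2, then freed of nucleotide by anion exchange. EphB2 and EphB4 were bought in active form and used unmodified. ADP-Quest fluorescence read-out (ex 530/em 590 nm) at room temperature. Peptide substrate 1–4000 µM, ATP 200 µM, enzyme 10 nM–5 µM. Duplicates, background-corrected. Kinetic constants from Michaelis–Menten fit.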

[2] = test system: EphA5, EphA7, EphB3, EphB4, EphB2 (relative to EphA3); assay: Isoform specificity of EPHOPT, other EPH kinase domains; format: biochemical
Summary of the method: as §2

EphB4 = biological target: T5, EphB4 (Homo sapiens, UniProt P54760); assay: Isoform specificity of EPHOPT, EphB4; format: biochemical; details: in words; EphB4, non-arginine at position 782
T5 sequence (P54760 615-899 limits assumed): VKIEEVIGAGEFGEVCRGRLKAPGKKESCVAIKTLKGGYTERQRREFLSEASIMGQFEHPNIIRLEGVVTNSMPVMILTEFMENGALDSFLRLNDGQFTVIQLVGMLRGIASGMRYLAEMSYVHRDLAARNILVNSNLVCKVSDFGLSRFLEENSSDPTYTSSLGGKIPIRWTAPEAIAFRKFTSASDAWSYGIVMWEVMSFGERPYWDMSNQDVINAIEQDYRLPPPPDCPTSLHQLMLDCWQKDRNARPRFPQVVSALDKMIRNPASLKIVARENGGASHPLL
Summary of the method: as §2

EphB2 = biological target: T6, EphB2 (Homo sapiens, UniProt P29323); assay: Isoform specificity of EPHOPT, EphB2; format: biochemical; details: in words; EphB2, non-arginine at position 782
T6 sequence (P29323 621-884 limits assumed): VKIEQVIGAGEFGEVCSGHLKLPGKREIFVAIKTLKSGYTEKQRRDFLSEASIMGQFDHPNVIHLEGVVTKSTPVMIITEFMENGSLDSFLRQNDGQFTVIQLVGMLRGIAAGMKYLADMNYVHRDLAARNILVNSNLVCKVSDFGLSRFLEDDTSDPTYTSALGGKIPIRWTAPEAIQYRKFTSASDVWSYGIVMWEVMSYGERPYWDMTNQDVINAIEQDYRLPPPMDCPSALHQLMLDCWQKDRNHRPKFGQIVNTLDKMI
Summary of the method: as §2

[3] = Aqueous solubility of peptide; format: physicochemical; details: aqueous buffer
EphB3 = biological target: T7, EphB3 (Homo sapiens, UniProt P54753); assay: Isoform specificity of EPHOPT, EphB3; format: biochemical; details: in words
T7 sequence (P54753 633-896 limits assumed): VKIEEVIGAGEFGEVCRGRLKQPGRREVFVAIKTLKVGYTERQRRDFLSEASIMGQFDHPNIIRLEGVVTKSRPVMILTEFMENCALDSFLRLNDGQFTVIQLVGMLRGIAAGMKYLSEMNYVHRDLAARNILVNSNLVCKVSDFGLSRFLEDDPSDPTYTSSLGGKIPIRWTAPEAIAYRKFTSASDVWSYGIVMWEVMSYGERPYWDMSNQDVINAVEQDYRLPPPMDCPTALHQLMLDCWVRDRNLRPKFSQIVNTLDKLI
Summary of the method: as §2

[4] = EphA3(K785E), 200 µM ATP, room temperature, ADP-Quest, ± SD from two independent experiments, in duplicate
[5] = EphA3 K785E mutant, 200 µM ATP, room temperature, ADP-Quest
[6] = EphA3 K785E mutant, peptide 1 to 4000 µM, 200 µM ATP, room temperature, ADP-Quest, ± SD from two independent experiments, in duplicate
[7] = relative to juxtamembrane peptide
[8] = EphA3(N830A) relative to wild-type

D^598PHTYEDPTQ^606 [juxtamembrane EphA3 peptide]
Km (EphA3 kinase domain; EphA3 kinase domain): 1000 ± 20 µM | catalytic efficiency (EphA3 kinase domain; EphA3 kinase domain): 200 min⁻¹ mM⁻¹ | kcat (EphA3 kinase domain; EphA3 kinase domain): 199 ± 9 min⁻¹ | kcat (EphA3 kinase domain; quoted for comparison with EPHOPT): 199 per minute

KQWDNYEFIW [OPTYF]
kcat/Km (EphA3(K785E); EphA3(K785E), 200 µM ATP, room temperature, ADP-Quest): 0.155 µM/min | kcat (EphA3(K785E); [4]): 0.383 ± 0.13 s⁻¹ | kcat/Km (EphA3(K785E); [5]): 2580 M⁻¹ s⁻¹ | kcat (EphA3(K785E); [6]): 0.383 ± 0.13 s⁻¹ | kcat/Km [1]: 233880 M⁻¹ s⁻¹ | kcat [1]: 421 ± 30 min⁻¹ | kcat ([1]; peptide 1 to 4000 µM): 421 ± 30 min⁻¹ | relative change in Km ([1]; relative to EPHOPT): ~ 2 -fold | relative change in kcat ([1]; relative to EPHOPT): ~ 2 -fold | weaker affinity (relative to EPHOPT) (EphA3(N830A); EphA3(N830A), OPTYF versus EPHOPT): 5 -fold | kcat/Km (EphA3(N830A); EphA3 N830A mutant): 3280 M⁻¹ s⁻¹ | Km (EphA3(N830A); EphA3 N830A mutant): 152 ± 35 µM | kcat (EphA3(N830A); EphA3 N830A mutant): 0.5 ± 0.0233 s⁻¹

KQWDNYEKIW [OPTYK]
kcat/Km [1]: 34270 M⁻¹ s⁻¹ | kcat ([1]; peptide 1 to 4000 µM): 220 ± 27 min⁻¹

KQWDNYEpYIW [EPHOPT]
catalytic efficiency (EphA7) (EphA7): lower catalytic efficiencies | rank order of catalytic efficiency across isoforms ([2]; EphA3 and five other EPH kinases, Supplemental Table S2): EphA3>EphA5≅EphB3>>EphA7≅EphB4>>EphB2 | selectivity for EphA3 over other EPH kinases ([2]; in words): mildly to strongly selective for EphA3 | decrease in catalytic efficiency (EphA3(K785E); EphA3(K785E) relative to wild-type): 260 -fold | negative effect on Km (EphA3(K785E); EphA3(K785E) relative to wild-type enzyme): about an order of magnitude | kcat (EphA3(K785E); [4]): 0.567 ± 0.012 s⁻¹ | kcat/Km (EphA3(K785E); [5]): 3020 M⁻¹ s⁻¹ | Km (EphA3(K785E); [6]): 188 ± 64 µM | kcat (EphA3(K785E); [6]): 0.567 ± 0.012 s⁻¹ | catalytic efficiency (EphB4) (EphB4): lower catalytic efficiencies | kcat/Km [1]: 787030 M⁻¹ s⁻¹ | kcat [1]: 850 ± 44 per minute | kcat ([1]; peptide 1 to 4000 µM): 850 ± 44 min⁻¹ | drop in Km [1, 7]: almost two orders of magnitude | increase in catalytic efficiency [1, 7]: over 200 -fold | increase in kcat [1, 7]: 4 -fold | decrease in catalytic efficiency (EphA3(N830A); [8]): more than one order of magnitude decrease | decrease in kcat/Km (EphA3(N830A); [8]): 56 -fold | kcat/Km (EphA3(N830A); EphA3(N830A)): 0.835 µM/min | kcat/Km (EphA3(N830A); EphA3 N830A mutant): 13900 M⁻¹ s⁻¹ | Km (EphA3(N830A); EphA3 N830A mutant): 39.5 ± 0.7 µM | kcat (EphA3(N830A); EphA3 N830A mutant): 0.55 ± 0.0233 s⁻¹ | catalytic efficiency (EphB2) (EphB2): lower catalytic efficiencies | solubility [3]: ≥ 100000 µM | catalytic efficiency of EphB3 relative to EphA5 (EphB3): nearly as efficient as EphA5 | substrate affinity at EphB3 relative to EphA3 (EphB3): nearly identical substrate affinity as EphA3
